Test results reported in publication PMC7065716 (International Journal of Nanomedicine, 2020).
Values joined by “and” are separate entries in the source; they are usually repeats but may differ in a detail not shown here. Equal entries are not always repeated. Structures can show the parent of a compound that is named as a salt.

Legend:
In vitro DH release = assay type: physicochemical; details: dialysis bag, pH 5.5, 37 °C
Procedure, shortened: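 Formulation or free drug solution (3 mg drug equivalent) held in a cellophane dialysis bag (MWCO 12,000) wrapped on a cylinder. Bag placed in 30 mL PBS, pH 5.5, at 37 ± 0.5 °C, stirred 50 rpm. 3 mL sampled at 1, 2, 3, 5, 6, 7 and 8 h and replaced. UV read at 292 nm. Run in triplicate, mean ± SD, cumulative % released.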

Ex vivo skin permeation = assay type: in vitro ADME, rat
Procedure, shortened: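 Franz cell, 5.0 cm2 permeation area, 100 mL distilled-water receiver. Shaved rat skin mounted stratum corneum up. Donor: vesicle formulation equivalent to 3 mg drug, or drug solution as control. Run at 37 ± 2 °C, 100 rpm, 24 h, sampling at 1–24 h with medium replaced. UV read at 292. Lag time from x-intercept of the linear portion of the cumulative µg/cm2-versus-time plot; Jss (µg/cm2/h) and Kp (cm/h) calculated.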

[1] = Pharmacokinetic analysis in rats; assay type: in vivo; details: Wister albino, rat, plasma, 10 mg/kg
Procedure, shortened: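 Rats (200–250 g, six per group) fasted 10 h, then dosed 10 mg/kg by oral gavage or as 1 g gel on 4 cm2 shaved dorsum. Retro-orbital blood (0.5 mL, heparinized) taken 0.25–24 h; plasma stored −20°C. Plasma spiked with internal standard, extracted with tert-butyl methyl ether, reconstituted in acetonitrile:0.1% formic acid (80:20), analysed by LC-MS/MS on C18. Non-compartmental analysis; AUC by trapezoidal rule.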

[2] = system: anti-cyclic citrullinated peptide antibody (anti-CCP); test: CFA-induced RA in rats: serum anti-CCP; assay type: in vivo, female Wister albino rats; details: treated day 13-27, serum day 28
Procedure, shortened: (§1)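 Arthritis induced as three 0.4 mL subcutaneous plantar CFA injections (days 1, 4, 7); treatments given days 13–27 as topical gel 1 g/day on 4 cm2 shaved dorsum or oral 10 mg/kg/day. Eight rats per group. Day 28, 24 h after last dose, retro-orbital blood under diethyl ether; serum separated at 3000 rpm for 30 min, stored −20°C, assayed by ELISA kit. One-way ANOVA with Tukey test.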

[3] = system: cartilage oligomeric matrix protein (COMP); test: CFA-induced RA in rats: serum COMP; assay type: in vivo, female Wister albino rats; details: treated day 13-27, serum day 28
Procedure, shortened: as §1

IL-6 = test: CFA-induced RA in rats: serum IL-6; assay type: in vivo, female Wister albino rats; details: treated day 13-27, serum day 28, listed as oral DH
Procedure, shortened: as §1

CFA-induced RA in rats [4] = test: CFA-induced RA in rats: radiographic analysis; assay type: in vivo, female Wister albino rats; details: day 28
CFA-induced RA in rats [5] = test: CFA-induced RA in rats: histopathology of knee joints, spleen and liver; assay type: in vivo, female Wister albino rats; details: H&E
Procedure, shortened: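 CFA (0.4 mL) injected subcutaneously into hind-limb plantar surface on days 1, 4 and 7 in female rats, 180–200 g, 8 per group. From day 13 to 27: topical gel 1 g/day on 4 cm2 shaved dorsum, oral 10 mg/kg/day, or reference oral drug 0.1 mg/kg/day. On day 28, under pentobarbitone 50 mg/kg i.p., three knee joints per group plus spleen and liver fixed in 10% formalin saline for 24 h, H&E-stained and read by pathologist.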

[6] = cited from earlier work

Compound: CN(C)[C@@H](CCOc1cccc2ccccc12)c1ccccc1 [DH, Dapoxetine hydrochloride]
- DH released in the first 3 h (In vitro DH release): approximately 95%
- Papp (Ex vivo skin permeation; rat): 0.944 ×10⁻⁶ cm/s
- Lag Time (Ex vivo skin permeation; rat skin, Franz cell): 91.10 ± 20.67 min
- Y5: Q24, cumulative amount permeated/unit area in 24 h (Ex vivo skin permeation; rat skin, Franz cell, 37 °C, 24 h): 135.6±17.0 µg/cm2
- Jss (drug flux, steady state) (Ex vivo skin permeation; rat skin, Franz cell, listed as DH solution): 5.6±0.7 µg/cm2.h and 5.65± 0.71 µg/cm2.h
- AUC(0-inf) ([1]; oral): 734 ng·h/mL
- Cmax ([1]; oral): 198 ng/mL
- AUC(0-inf) ([1]; po): 734 ± 51.1 ng·h/mL
- AUC(0-t) ([1]; po): 701 ± 25.8 ng·h/mL
- Cmax ([1]; po): 198 ± 16.4 ng/mL
- MRT ([1]; po): 5.74 ± 1.56 h
- Tmax ([1]; po): 1.5 ± 0.06 h
- half-life ([1]; po): 5.46 ± 2.87 h
- Anti-CCP (serum) [2]: 4.64 ± 0.15^a, b, c, d, e ng/mL
- COMP (serum) [3]: 70.30 ± 5.73^a, b, c, d, e pg/mL
- IL-6 (serum) (IL-6): no significant effect
- radiographic findings (CFA-induced RA in rats [4]): significant and comparable inhibition of soft tissues swelling
- knee joint histopathology (CFA-induced RA in rats [5]): rough cerrated articular surface
- liver histopathology (CFA-induced RA in rats [5]): marked congestion of central veins
- spleen histopathology (CFA-induced RA in rats [5]): marked activation in the macrophage in the white pulb
- elimination half-life [6]: 1.31 h

Compound: CN(Cc1cnc2nc(N)nc(N)c2n1)c1ccc(C(=O)N[C@@H](CCC(=O)O)C(=O)O)cc1 [MTX, methotrexate]
- Anti-CCP (serum) [2]: 4.00 ± 0.03^a, b, c ng/mL
- radiographic findings (CFA-induced RA in rats [4]): almost normal soft tissue with disappearance of inflammatory signs
